Results filed as inconclusive are left out.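 Rule for the calls, unless noted: active = cell viability at or below a set limit in both duplicate runs, the limit being the all-compound median minus 4 SD (cut at about 23% in these data, passing the limit was not always enough); inconclusive = no clear call, values can overlap the other calls; inactive = the rest.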
How the values were obtained:
[1] = S. cerevisiae growth inhibition in permissive medium (OD615), pilot counter-assay for S. cerevisiae lifespan shortening project, permissive growth control (AID 705;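 active = growth inhibition above 25% in both replicates, a cutoff set 3 SD above the mean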); conditions: OD615, 24 h, at 10 µM, active compounds read high
Outline: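 System: S. cerevisiae with engineered DeaD lifespan system. Medium: SC raffinose/galactose permissive medium. Doses: single compound dose of 10 µM, 0.25% DMSO final. Schedule: 24 h exposure, 30 °C. Measured by: OD615 turbidity read. Read-out: growth inhibition.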

[2] = S. cerevisiae growth inhibition in restrictive medium, OD615, pilot screen, restrictive growth control, yeast lifespan reduction project (AID 706;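 active = growth inhibition above a set limit, 3 SD over mean compound inhibition, in both replicates, cut at about 43% in these data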;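 note: modified DeaD lifespan yeast strain shifted to restrictive glucose medium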); conditions: OD615, 48 h, at 10 µM, active compounds read high
Outline: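 Assay system – genetically modified Saccharomyces cerevisiae, DeaD replicative lifespan assay strain · Medium – CSMM-D glucose medium · Doses – 10 µM compound, 0.25% DMSO · Times – 4 h pre-incubation, 48 h exposure at 30 °C · Signal – optical density at 615 nm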

[3] = doxorubicin toxicity protection in MRP-1 cells – H69AR cells, CellTiter-Glo, duplicate, MRP-1 activator project, pilot screen (AID 807;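 active = viability increase at or above a cutoff of the median across tested compounds plus 3 SD, cut at about 8.5% in these data, passing the limit was not always enough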;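 note: compound pretreatment 18-22 h then 72 h combined with doxorubicin; 0% = doxorubicin alone and 100% = vehicle without doxorubicin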); conditions: H69AR viability with doxorubicin, CellTiter-Glo luminescence; at 10 µM; active compounds read high
[4] = viability of HCT116 without oncogenic beta-catenin – human colon tumor cells, pilot screen (AID 823); conditions: HCT116 beta-catenin knockout viability, CellTiter-Glo, 60 h; at 10 µM; active compounds read low;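 note: 0% = wells killed by 20 µM Hyamine and 100% = untreated DMSO cell wells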
[5] = viability of PTEN-null HCT116 cells – cell-based, HCT116 clonal line, CellTiter-Glo, pilot screen (AID 824;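 active = viability at or below 27.92% in each of two runs, the all-compound median minus 4 SD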;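 note: 0% = 20 µM Hyamine control and 100% = vehicle cell control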); conditions: HCT116 PTEN-deleted viability, 60 h, at 10 µM, active compounds read low
[6] = RAM pathway blockade in budding yeast – dse1pr::URA3 reporter, 5-FOA selection, pilot screen (AID 869;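 active = inhibition over a set limit, the all-compound mean plus 3 SD, in both replicate runs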;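 note: 0% = DMSO wells with no growth and 100% = 10 µM 1-NA-PP1 with full growth; RAM network block rescues cells from 5-FOA so hits raise OD615 growth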); conditions: S. cerevisiae dse1pr::URA3 5-FOA growth, OD615, 2 d; at 10 µM; active compounds read high; strain carries analog-sensitive mutant Cbk1 kinase
[7] = RAM signaling pathway blockade in yeast – S. cerevisiae, Pdr1DBD-CYC8 efflux-inhibited sensitized strain, primary screen (AID 1298;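 active = RAM network inhibition above 8.4% in each of two replicates, 3 SD over the compound average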;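 note: 0% = DMSO untreated cells without growth and 100% = 10 µM 1-NA-PP1 full growth; higher means more yeast growth rescued from 5-FOA killing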); conditions: S. cerevisiae cbk1-as DSE1-URA3 strain, 5-FOA growth OD615, 2 d; at 50 µM; active compounds read high

CNC(=O)C1CC(=O)N(c2ccc(C)cc2)C1 (stereo not given)
inactive: growth inhibition [1] -11.6% | growth inhibition [2] -11.4% | viability increase [3] 0.85% | viability [4] 98.5% | viability [5] 102% | inhibition [6] 0.395% | RAM network inhibition [7] 2.24%

O=C(c1cccc(S(=O)(=O)N2CCOCC2)c1)N1CCOCC1
inactive: growth inhibition [1] -3.56% | growth inhibition [2] -5.11% | viability increase [3] -0.71% | viability [4] 101% | viability [5] 97.9% | inhibition [6] 0.835% | RAM network inhibition [7] 1.18%

Cc1ccc(-c2csc(N3CCC(C(N)=O)(N4CCCCC4)CC3)n2)cc1
inactive: growth inhibition [1] 6.21% | growth inhibition [2] -8.75% | viability increase [3] -1.76% | viability [4] 75.5% | viability [5] 75% | inhibition [6] -0.445% | RAM network inhibition [7] 2.58%

CCn1c(C(C)NC(C)=O)nc2ccccc21 (stereo not given)
inactive: growth inhibition [1] -13.6% | growth inhibition [2] -5.8% | viability increase [3] 0.8% | viability [4] 112% | viability [5] 106% | inhibition [6] 2.2% | RAM network inhibition [7] 3.48%

COCCn1c(=O)[nH]c2cc(C(=O)NCCN3CCN(c4ccccc4)CC3)ccc2c1=O
inactive: growth inhibition [1] -5.1% | growth inhibition [2] 7.77% | viability increase [3] -0.22% | viability [4] 92.5% | viability [5] 93.2% | inhibition [6] 1.11% | RAM network inhibition [7] 3.35%

Cc1cc(N2CCOCC2)cc(C)[n+]1[O-]
inactive: growth inhibition [1] -2.4% | growth inhibition [2] -2.99% | viability increase [3] -1.54% | viability [4] 89.5% | viability [5] 93.2% | inhibition [6] -0.115% | RAM network inhibition [7] 1.76%

CCOC(=O)C1CCCN(c2c(Nc3cccc(C)c3)c(=O)c2=O)C1 (stereo not given)
inactive: growth inhibition [1] -6.7% | growth inhibition [2] 2.08% | viability increase [3] -2.71% | viability [4] 104% | viability [5] 93.2% | inhibition [6] -0.555% | RAM network inhibition [7] 2.72%

COc1ccc(OC)c2c1sc(=NC(=O)CN1C(=O)CCC1=O)n2C
inactive: growth inhibition [1] -3.75% | growth inhibition [2] 5.91% | viability increase [3] -1.92% | viability [4] 92.7% | viability [5] 87.4% | inhibition [6] 1.16% | RAM network inhibition [7] 2.41%

COC(=O)C1=CN(CCCN2CCCC2=O)C=C(C(=O)OC)C1c1ccccc1C(F)(F)F
inactive: growth inhibition [1] -10% | growth inhibition [2] 1.3% | viability increase [3] -6.27% | viability [4] 39.6% | viability [5] 35.7% | inhibition [6] 0.125% | RAM network inhibition [7] 1.94%

CCCCOC(=O)CCc1n[nH]c(=O)[nH]c1=O
inactive: growth inhibition [1] -11.1% | growth inhibition [2] -17.6% | viability increase [3] -1.14% | viability [4] 99.8% | viability [5] 99% | inhibition [6] 2.12% | RAM network inhibition [7] 2.93%

O=C(CCCC(=O)OCC(F)(F)C(F)F)Nc1nccs1
inactive: growth inhibition [1] -7.96% | growth inhibition [2] 8.98% | viability increase [3] -0.61% | viability [4] 101% | viability [5] 102% | inhibition [6] 1.56% | RAM network inhibition [7] -0.01%

Cc1ccc(S(=O)(=O)N=C2SCCCS2)cc1
inactive: growth inhibition [1] -3.74% | growth inhibition [2] 6.67% | viability increase [3] -2.68% | viability [4] 99.2% | viability [5] 99.5% | inhibition [6] 1.31% | RAM network inhibition [7] 2.39%

CC(=O)Oc1cccc(N2C(=O)C3C(C2=O)C2C=CC3C23CC3)c1 (stereo not given)
inactive: growth inhibition [1] -8.98% | growth inhibition [2] -8.59% | viability increase [3] -0.99% | viability [4] 96.9% | viability [5] 101% | inhibition [6] 0.125% | RAM network inhibition [7] 0.63%

O=C(Cn1nc(-c2ccccc2)ccc1=O)Nc1ccc(N2CCN(C(=O)c3ccccc3)CC2)cc1
inactive: growth inhibition [1] -10.1% | growth inhibition [2] -24.7% | viability increase [3] -1.77% | viability [4] 94.5% | viability [5] 87.3% | inhibition [6] 2.17% | RAM network inhibition [7] 8.82%

O=C1CCCN1CC(CN1CCOCC1)Sc1nnnn1-c1ccccc1 (stereo not given)
inactive: growth inhibition [1] -0.73% | growth inhibition [2] 7.22% | viability increase [3] -3.37% | viability [4] 100% | viability [5] 105% | inhibition [6] 1.56% | RAM network inhibition [7] 5.8%

From PubChem BioAssay
